This note sets out measurements from ChEMBL document CHEMBL3860039, “Structure-Activity Relationship and Signaling of New Chimeric CXCR4 Agonists” (J Med Chem, 2016).

Molecules are shown by their SMILES.

What all share (type): cell-based
The target in assay [1] is T1, C-X-C chemokine receptor type 4 (Homo sapiens, UniProt P61073). Nature of the assay: Displacement of [125I]-CXCL12 from HA-tagged human recombinant CXCR4 expressed in HEK293 cells incubated for 1 hr by gamma-radiation counting analysis. For orientation: In a radioligand displacement assay an active substance lowers the binding of a labelled ligand.
In assay [2] the target is T1, C-X-C chemokine receptor type 4. In words: Agonist activity at CXCR4 in human REH cells assessed as induction of chemotaxis incubated for 3 hrs by transwell migration assay. Put shortly:
(§1)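 REH acute lymphoblastic B-cell leukaemia cells washed in RPMI; 100 000 cells in RPMI + 0.2% BSA seeded on top of 5 μm pore polycarbonate transwell, peptide dilutions in same medium in bottom chamber; 3 h, 37 °C, 5% CO2. Migrated cells in lower chamber counted by automated counter, expressed as % of seeded cells; peak = concentration giving maximal migration. Three experiments in triplicate.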

Assay [3] has the same target. Nature of the assay: Agonist activity at HA-tagged human CXCR4 receptor expressed in HEK293 cells co-transfected with Galphai1-91-RlucII, Gbeta1, and GFP10-G-gamma1 incubated for 7 mins by Galpha1 protein activation-based BRET assay. Put shortly: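 HEK293 cells (3 × 10^6 per 100 mm dish) co-transfected via polyethylenimine with HA-hCXCR4 plus Gαi1-91-RlucII, Gβ1, GFP10-Gγ1; replated at 24 h, 100 000 cells/well. At 48 h, washed in HBSS/0.1% BSA, exposed to ligand 10−12 to 10−5 M for 7 min, then coelenterazine-400A 5 μM final; BRET2 515/400 nm ratio. EC50 (Gαi dissociation) and Emax from three experiments in triplicate.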

Assay [4] shares this target. In words: Agonist activity at CXCR4 in human REH cells assessed as optimal concentration causing maximum induction of chemotaxis incubated for 3 hrs by transwell migration assay. Put shortly: as §1

T1 sequence (P61073 whole entry): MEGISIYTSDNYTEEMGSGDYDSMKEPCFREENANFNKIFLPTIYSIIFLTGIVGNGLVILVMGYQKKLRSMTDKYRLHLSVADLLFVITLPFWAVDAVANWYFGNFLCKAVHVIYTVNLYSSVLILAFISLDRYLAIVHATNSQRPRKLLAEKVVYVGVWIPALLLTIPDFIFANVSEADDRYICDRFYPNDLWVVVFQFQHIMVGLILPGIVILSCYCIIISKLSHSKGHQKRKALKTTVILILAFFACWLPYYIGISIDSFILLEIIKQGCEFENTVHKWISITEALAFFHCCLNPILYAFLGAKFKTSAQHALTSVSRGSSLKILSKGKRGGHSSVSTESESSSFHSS

Broadly, the IC50 is the concentration needed to halve the response being measured. The EC50 is the concentration that produces a half-maximal response. The term Emax denotes the size of the effect at its maximum, as opposed to the concentration needed. As to `CC(C)C[C@H](NC(=O)[C@H](CO)NC(=O)[C@@H](NC(=O)[C@@H]1CCCN1C(=O)[C@@H](N)CCCCN)C(C)C)C(=O)N[C@@H](CO)C(=O)N[C@@H](Cc1ccc(I)cc1)C(=O)N[C@@H](CCCNC(=N)N)C(=O)N[C@@H](CO)C(=O)N[C@@H](C)C(=O)NCCCC[C@H](NC(=O)[C@@H]1CSSC[C@H](NC(=O)[C@H](Cc2ccc3ccccc3c2)NC(=O)[C@H](CCCNC(=N)N)NC(=O)[C@@H](N)CCCNC(=N)N)C(=O)N[C@@H](Cc2ccc(O)cc2)C(=O)N[C@@H](CCCNC(=N)N)C(=O)N[C@@H](CCCCN)C(=O)N[C@H](CCCCN)C(=O)N2CCC[C@H]2C(=O)N[C@@H](Cc2ccc(O)cc2)C(=O)N[C@@H](CCCNC(=N)N)C(=O)N[C@@H](CCCNC(=N)N)C(=O)N1)C(=O)O`, the IC50 in assay [1] was determined as 73 nM. Further, the %max in assay [2] was found to be 51%. In assay [3], this compound gave an EC50 of 94 nM and a maximal response (Emax) of 59%. The Activity in assay [4] was found to be 100 nM.

For `CC(C)C[C@H](NC(=O)[C@H](CO)NC(=O)[C@@H](NC(=O)[C@@H]1CCCN1C(=O)[C@@H](N)CCCCN)C(C)C)C(=O)N[C@@H](CO)C(=O)N[C@@H](Cc1ccc(OCc2ccccc2)cc1)C(=O)N[C@@H](CCCNC(=N)N)C(=O)N[C@@H](CO)C(=O)N[C@@H](C)C(=O)NCCCC[C@H](NC(=O)[C@@H]1CSSC[C@H](NC(=O)[C@H](Cc2ccc3ccccc3c2)NC(=O)[C@H](CCCNC(=N)N)NC(=O)[C@@H](N)CCCNC(=N)N)C(=O)N[C@@H](Cc2ccc(O)cc2)C(=O)N[C@@H](CCCNC(=N)N)C(=O)N[C@@H](CCCCN)C(=O)N[C@H](CCCCN)C(=O)N2CCC[C@H]2C(=O)N[C@@H](Cc2ccc(O)cc2)C(=O)N[C@@H](CCCNC(=N)N)C(=O)N[C@@H](CCCNC(=N)N)C(=O)N1)C(=O)O`, the IC50 in assay [1] was found to be 102 nM. Also, the %max in assay [2] was found to be 76%. In assay [3], this compound had an EC50 of 138 nM and an Emax of 79%. For the same compound, the Activity in assay [4] worked out at 100 nM.

For the compound `CC(C)C[C@H](NC(=O)[C@H](CO)NC(=O)[C@@H](NC(=O)[C@@H]1CCCN1C(=O)[C@@H](N)CCCCN)C(C)C)C(=O)N[C@@H](CO)C(=O)N[C@@H](Cc1ccc([N+](=O)[O-])cc1)C(=O)N[C@@H](CCCNC(=N)N)C(=O)N[C@@H](CO)C(=O)N[C@@H](C)C(=O)NCCCC[C@H](NC(=O)[C@@H]1CSSC[C@H](NC(=O)[C@H](Cc2ccc3ccccc3c2)NC(=O)[C@H](CCCNC(=N)N)NC(=O)[C@@H](N)CCCNC(=N)N)C(=O)N[C@@H](Cc2ccc(O)cc2)C(=O)N[C@@H](CCCNC(=N)N)C(=O)N[C@@H](CCCCN)C(=O)N[C@H](CCCCN)C(=O)N2CCC[C@H]2C(=O)N[C@@H](Cc2ccc(O)cc2)C(=O)N[C@@H](CCCNC(=N)N)C(=O)N[C@@H](CCCNC(=N)N)C(=O)N1)C(=O)O`, the IC50 in assay [1] was 109 nM. The %max in assay [2] is 48%. In assay [3], this compound gave an EC50 of 62 nM and an Emax of 73%. Moreover, in assay [4], the Activity amounted to 10 nM.

With `CC(C)C[C@H](NC(=O)[C@H](CO)NC(=O)[C@@H](NC(=O)[C@@H]1CCCN1C(=O)[C@@H](N)CCCCN)C(C)C)C(=O)N[C@@H](CO)C(=O)N[C@@H](Cc1ccc(O)cc1)C(=O)NCCOCCOCCOCCC(=O)NCCCC[C@H](NC(=O)[C@@H]1CSSC[C@H](NC(=O)[C@H](Cc2ccc3ccccc3c2)NC(=O)[C@H](CCCNC(=N)N)NC(=O)[C@@H](N)CCCNC(=N)N)C(=O)N[C@@H](Cc2ccc(O)cc2)C(=O)N[C@@H](CCCNC(=N)N)C(=O)N[C@@H](CCCCN)C(=O)N[C@H](CCCCN)C(=O)N2CCC[C@H]2C(=O)N[C@@H](Cc2ccc(O)cc2)C(=O)N[C@@H](CCCNC(=N)N)C(=O)N[C@@H](CCCNC(=N)N)C(=O)N1)C(=O)O`, in assay [1], the IC50 was determined as 437 nM. In addition, in assay [3], a half-maximal response (EC50) required 61 nM and the Emax came out at 24%.
